In ChEMBL document CHEMBL4049426, “Identification of the Clinical Candidate (R)-(1-(4-Fluorophenyl)-6-((1-methyl-1H-pyrazol-4-yl)sulfonyl)-4,4a,5,6,7,8-hexahydro-1H-pyrazolo[3,4-g]isoquinolin-4a-yl)(4-(trifluoromethyl)pyridin-2-yl)methanone (CORT125134): A Selective Glucocorticoid Receptor (GR) Antagonist” (J Med Chem, 2017):
The source made the active and inactive calls. The rule behind the calls is not given here.

How the values were obtained:
Glucocorticoid receptor = target: T1, Glucocorticoid receptor (Homo sapiens, UniProt P04150); test: Antagonist activity at glucocorticoid receptor in human HepG2 cells assessed as inhibition of dexamethasone-induced tyrosine amino transferase activity preincubated for 30 mins followed by dexamethasone addition measured after 20 hrs; format: cell-based
T1 sequence (P04150 whole entry): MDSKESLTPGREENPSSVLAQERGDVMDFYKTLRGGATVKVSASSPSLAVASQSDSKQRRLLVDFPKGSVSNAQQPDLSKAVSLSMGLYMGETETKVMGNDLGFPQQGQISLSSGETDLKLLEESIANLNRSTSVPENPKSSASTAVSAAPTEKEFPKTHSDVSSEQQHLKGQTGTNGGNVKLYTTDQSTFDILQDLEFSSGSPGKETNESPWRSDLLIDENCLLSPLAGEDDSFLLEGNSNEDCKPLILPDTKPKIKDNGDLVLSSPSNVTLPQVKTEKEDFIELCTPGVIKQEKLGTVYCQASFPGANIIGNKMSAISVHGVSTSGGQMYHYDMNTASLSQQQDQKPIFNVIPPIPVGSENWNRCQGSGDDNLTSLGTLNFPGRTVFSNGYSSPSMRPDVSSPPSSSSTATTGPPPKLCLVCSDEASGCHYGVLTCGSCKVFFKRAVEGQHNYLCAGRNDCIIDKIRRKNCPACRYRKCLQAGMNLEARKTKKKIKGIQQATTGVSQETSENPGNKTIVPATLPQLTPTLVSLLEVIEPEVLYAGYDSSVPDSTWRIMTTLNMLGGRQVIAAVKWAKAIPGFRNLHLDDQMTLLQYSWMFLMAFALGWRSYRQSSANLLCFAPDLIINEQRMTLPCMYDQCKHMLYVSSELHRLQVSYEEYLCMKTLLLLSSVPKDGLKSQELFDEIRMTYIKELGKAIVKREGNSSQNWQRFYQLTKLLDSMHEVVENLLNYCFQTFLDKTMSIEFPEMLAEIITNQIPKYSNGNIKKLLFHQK

[1] = Cmax in Sprague-Dawley CD-1 rat plasma at 3 mg/kg, po administered as cassette dose via gavage measured up to 24 hrs by LC/MS analysis; format: ADME, organism-based; set-up: dose 3 mg/kg, route oral
Procedure, shortened: (§1)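 Three male Sprague Dawley CD-1 rats (220-250g) with jugular vein catheters; three test compounds plus a reference dosed together by oral gavage, 3mg/kg each, in DMSO:0.5% methylcellulose 10:90 (0.6mg/mL per compound), 5mL/kg. Plasma sampled pre-dose and at 0.25, 0.5, 1, 2, 4, 6, 8, 24 h; LC/MS.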

[2] = AUC in Sprague-Dawley CD-1 rat plasma at 3 mg/kg, po administered as cassette dose via gavage measured up to 24 hrs by LC/MS analysis; format: ADME, organism-based; set-up: time < 24 hr, dose 3 mg/kg, route oral; procedure, shortened: as §1
[3] = Cmax in Sprague-Dawley CD-1 rat plasma at 5 mg/kg, po administered through gavage measured up to 24 hrs by LC/MS analysis; format: ADME, organism-based; set-up: dose 5 mg/kg, route oral
Procedure, shortened: (§2)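 Jugular-catheterized male Sprague Dawley CD-1 rats (220-250g). Oral arm: five rats, 5mg/kg gavage, 1mg/mL in DMSO:0.5% methylcellulose 10:90, 5mL/kg, sampled pre-dose and 0.25-24 h. i.v. arm: three rats, 1mg/kg, 0.5mg/mL in DMSO:PEG400:propylene glycol 10:45:45, sampled pre-dose and 0.08-24 h. Plasma by LC/MS.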

[4] = AUC in Sprague-Dawley CD-1 rat plasma at 5 mg/kg, po administered through gavage measured up to 24 hrs by LC/MS analysis; format: ADME, organism-based; set-up: dose 5 mg/kg, time < 24 hr, route oral; procedure, shortened: as §2
[5] = Oral bioavailability in Sprague-Dawley CD-1 rat plasma at 5 mg/kg administered through gavage measured up to 24 hrs by LC/MS analysis; format: ADME, organism-based; procedure, shortened: as §2
[6] = Cmax in monkey plasma at 20 mg/kg, po measured up to 24 hrs by LC/MS analysis; format: ADME, organism-based, Macaca mulatta; set-up: dose 20 mg/kg, route oral; settings: rhesus monkey
Procedure, shortened: (§3)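 Monkey i.v./p.o. study: oral 20mg/kg in 10% DMSO, 0.1% Tween 80, 0.5% hydroxypropylmethylcellulose in water; i.v. dose 1mg/kg.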

[7] = AUC in monkey plasma at 20 mg/kg, po measured up to 24 hrs by LC/MS analysis; format: ADME, organism-based, Macaca mulatta; set-up: dose 20 mg/kg, time < 24 hr, route oral; settings: rhesus monkey; procedure, shortened: as §3
[8] = Oral bioavailability in monkey plasma at 20 mg/kg measured up to 24 hrs by LC/MS analysis; format: ADME, organism-based, Macaca mulatta; settings: rhesus monkey; procedure, shortened: as §3
Rattus norvegicus [9] = test: (§4) In vivo antagonist activity at glucocorticoid receptor in Sprague-Dawley rat assessed as reduction in cortisone-induced plasma glucose levels at 30 mg/kg, po bid via gavage for 6 days pretreated for 12 hrs followed by cortisone 21-acetate treatment measured 24 hrs after last cortisone 21-acetate treatment; format: functional, organism-based
Procedure, shortened: (§5)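 Male Sprague Dawley rats (200-250g), 3-day vehicle baseline, groups of eight. Compound as suspension in DMSO:Tween 80:0.5% HPMC 10:0.1:89.9, oral gavage twice daily for 6 days; cortisone 21-acetate 30mg/kg s.c. daily in 1% methylcellulose. Tail-vein blood 24 h after last cortisone (12 h after last compound); glucose by clinical reagent, insulin by ultrasensitive rat ELISA.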

Rattus norvegicus [10] = test: as §4, with “rat cortisone model of exogenous Cushing's syndrome” for “rat”, “inhibition of” for “reduction in cortisone-induced”, “insulin” for “glucose”; format: functional, organism-based; procedure, shortened: as §5

Ki (Glucocorticoid receptor) [nM]	Cmax [1] [ng/mL]	AUC at 24 h [2] [ng·h/mL]	Cmax [3] [ng/mL]	AUC at 24 h [4] [ng·h/mL]	bioavailability [5] [%]	Cmax [6] [ng/mL]	AUC at 24 h [7] [ng·h/mL]	bioavailability [8] [%]	Compound	inhibition (Rattus norvegicus [9])	inhibition (Rattus norvegicus [10])
11	239	967	528	1560	62	16	217	1	Cn1nccc1S(=O)(=O)N1CCC2=Cc3c(cnn3-c3ccc(F)cc3)C[C@]2(C(=O)c2cc(C(F)(F)F)ccn2)C1		
									CC#C[C@]1(O)CC[C@H]2[C@@H]3CCC4=CC(=O)CCC4=C3[C@@H](c3ccc(N(C)C)cc3)C[C@@]21C	Active	Active
